ChEMBL document CHEMBL1155924, “Achieving multi-isoform PI3K inhibition in a series of substituted 3,4-dihydro-2H-benzo[1,4]oxazines” (Bioorg Med Chem Lett, 2008)
Calls of active or inactive are those of the source. No cut-off for these calls is given here.

How the values were obtained:
[1] = target: T1, Phosphatidylinositol 4,5-bisphosphate 3-kinase catalytic subunit delta isoform (Homo sapiens, UniProt O00329); experiment: Inhibition of PI3K delta
T1 sequence (O00329 whole entry): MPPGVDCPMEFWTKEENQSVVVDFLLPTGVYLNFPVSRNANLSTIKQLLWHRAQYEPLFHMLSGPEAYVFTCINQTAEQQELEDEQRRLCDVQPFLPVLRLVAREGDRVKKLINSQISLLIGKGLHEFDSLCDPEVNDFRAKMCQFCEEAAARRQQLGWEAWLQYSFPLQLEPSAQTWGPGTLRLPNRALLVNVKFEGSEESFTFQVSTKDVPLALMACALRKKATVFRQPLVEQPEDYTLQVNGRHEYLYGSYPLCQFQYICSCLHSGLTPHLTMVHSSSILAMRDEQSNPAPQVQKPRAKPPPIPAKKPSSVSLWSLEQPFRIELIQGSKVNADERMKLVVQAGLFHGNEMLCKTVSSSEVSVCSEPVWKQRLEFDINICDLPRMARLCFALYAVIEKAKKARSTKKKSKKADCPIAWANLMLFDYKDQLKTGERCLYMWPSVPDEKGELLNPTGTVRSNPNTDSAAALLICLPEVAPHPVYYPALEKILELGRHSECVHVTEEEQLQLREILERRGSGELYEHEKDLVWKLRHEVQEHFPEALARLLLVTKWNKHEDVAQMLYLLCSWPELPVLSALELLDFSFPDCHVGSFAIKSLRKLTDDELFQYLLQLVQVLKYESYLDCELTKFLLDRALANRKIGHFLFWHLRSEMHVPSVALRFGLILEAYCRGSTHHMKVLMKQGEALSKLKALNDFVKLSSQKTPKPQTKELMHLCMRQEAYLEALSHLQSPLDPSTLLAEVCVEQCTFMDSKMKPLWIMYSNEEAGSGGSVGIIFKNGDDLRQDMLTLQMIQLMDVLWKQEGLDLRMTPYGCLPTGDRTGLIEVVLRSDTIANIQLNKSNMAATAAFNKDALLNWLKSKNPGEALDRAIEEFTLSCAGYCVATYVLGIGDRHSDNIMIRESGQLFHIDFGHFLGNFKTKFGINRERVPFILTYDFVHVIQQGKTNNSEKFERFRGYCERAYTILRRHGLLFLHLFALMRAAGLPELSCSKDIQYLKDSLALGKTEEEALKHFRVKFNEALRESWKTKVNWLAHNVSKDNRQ

[2] = target: Phosphatidylinositol 4,5-bisphosphate 3-kinase catalytic subunit gamma isoform (Homo sapiens, UniProt P48736); experiment: Inhibition of PI3K gamma
Sequence of Phosphatidylinositol 4,5-bisphosphate 3-kinase catalytic subunit gamma isoform (P48736 whole entry, canonical isoform): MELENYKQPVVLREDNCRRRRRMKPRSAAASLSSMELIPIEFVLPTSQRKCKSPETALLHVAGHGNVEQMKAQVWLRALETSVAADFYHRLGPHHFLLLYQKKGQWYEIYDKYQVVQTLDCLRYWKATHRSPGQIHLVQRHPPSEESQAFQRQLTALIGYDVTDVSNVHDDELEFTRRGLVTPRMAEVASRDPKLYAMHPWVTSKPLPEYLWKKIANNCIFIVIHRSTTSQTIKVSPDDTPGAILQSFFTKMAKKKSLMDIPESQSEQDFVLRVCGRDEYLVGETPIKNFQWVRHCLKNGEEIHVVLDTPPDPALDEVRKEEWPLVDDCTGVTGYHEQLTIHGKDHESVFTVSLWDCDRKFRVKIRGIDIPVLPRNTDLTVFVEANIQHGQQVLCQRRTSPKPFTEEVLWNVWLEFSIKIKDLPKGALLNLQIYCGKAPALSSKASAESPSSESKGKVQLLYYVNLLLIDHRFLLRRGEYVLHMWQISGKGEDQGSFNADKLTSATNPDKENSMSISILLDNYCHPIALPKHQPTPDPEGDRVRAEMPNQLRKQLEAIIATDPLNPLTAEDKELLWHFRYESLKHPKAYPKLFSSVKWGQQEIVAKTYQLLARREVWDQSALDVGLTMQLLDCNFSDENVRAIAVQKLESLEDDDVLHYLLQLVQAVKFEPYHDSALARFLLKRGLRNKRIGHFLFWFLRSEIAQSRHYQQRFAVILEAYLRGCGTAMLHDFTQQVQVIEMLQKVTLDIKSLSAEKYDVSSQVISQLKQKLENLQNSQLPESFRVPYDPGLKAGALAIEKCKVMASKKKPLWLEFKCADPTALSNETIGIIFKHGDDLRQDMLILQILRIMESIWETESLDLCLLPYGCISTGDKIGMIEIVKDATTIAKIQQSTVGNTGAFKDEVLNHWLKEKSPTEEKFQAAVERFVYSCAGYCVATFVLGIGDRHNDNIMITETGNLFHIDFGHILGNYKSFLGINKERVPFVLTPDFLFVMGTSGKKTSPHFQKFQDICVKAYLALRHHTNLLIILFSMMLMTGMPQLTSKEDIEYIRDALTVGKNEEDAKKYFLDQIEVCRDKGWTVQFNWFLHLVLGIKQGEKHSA

[3] = target: Phosphatidylinositol 4,5-bisphosphate 3-kinase catalytic subunit alpha isoform (Homo sapiens, UniProt P42336); experiment: Inhibition of PI3K alpha
Sequence of Phosphatidylinositol 4,5-bisphosphate 3-kinase catalytic subunit alpha isoform (P42336 whole entry, canonical isoform): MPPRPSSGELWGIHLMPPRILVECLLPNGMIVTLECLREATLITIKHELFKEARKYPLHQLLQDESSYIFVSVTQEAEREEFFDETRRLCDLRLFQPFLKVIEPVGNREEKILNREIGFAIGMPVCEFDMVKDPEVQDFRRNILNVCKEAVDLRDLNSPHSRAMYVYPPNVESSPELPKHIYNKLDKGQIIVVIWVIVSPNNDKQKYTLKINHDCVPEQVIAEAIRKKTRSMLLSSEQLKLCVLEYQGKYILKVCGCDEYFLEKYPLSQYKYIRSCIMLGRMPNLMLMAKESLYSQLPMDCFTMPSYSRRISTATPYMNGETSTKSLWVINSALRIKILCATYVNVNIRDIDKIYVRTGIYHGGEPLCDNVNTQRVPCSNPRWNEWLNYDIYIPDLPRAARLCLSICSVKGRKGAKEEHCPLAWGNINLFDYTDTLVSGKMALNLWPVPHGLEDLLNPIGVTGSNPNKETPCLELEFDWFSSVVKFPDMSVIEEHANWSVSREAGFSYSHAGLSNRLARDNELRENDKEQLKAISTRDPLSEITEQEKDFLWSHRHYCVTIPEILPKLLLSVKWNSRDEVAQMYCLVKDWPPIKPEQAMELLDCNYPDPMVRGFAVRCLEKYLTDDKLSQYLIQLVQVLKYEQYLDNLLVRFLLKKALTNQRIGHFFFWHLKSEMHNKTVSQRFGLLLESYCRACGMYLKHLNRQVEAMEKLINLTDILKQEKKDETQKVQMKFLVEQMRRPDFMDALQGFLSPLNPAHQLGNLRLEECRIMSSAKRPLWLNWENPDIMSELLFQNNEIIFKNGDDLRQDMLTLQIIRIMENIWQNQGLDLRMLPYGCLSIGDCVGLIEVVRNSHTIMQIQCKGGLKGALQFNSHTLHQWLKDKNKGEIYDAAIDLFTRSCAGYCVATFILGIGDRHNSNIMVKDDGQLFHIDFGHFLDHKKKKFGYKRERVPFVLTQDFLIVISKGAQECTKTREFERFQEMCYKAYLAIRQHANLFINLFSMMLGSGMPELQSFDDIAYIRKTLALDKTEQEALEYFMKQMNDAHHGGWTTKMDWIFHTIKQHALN

[4] = target: Phosphatidylinositol 4,5-bisphosphate 3-kinase catalytic subunit beta isoform (Homo sapiens, UniProt P42338); experiment: Inhibition of PI3K beta
Sequence of Phosphatidylinositol 4,5-bisphosphate 3-kinase catalytic subunit beta isoform (P42338 whole entry, canonical isoform): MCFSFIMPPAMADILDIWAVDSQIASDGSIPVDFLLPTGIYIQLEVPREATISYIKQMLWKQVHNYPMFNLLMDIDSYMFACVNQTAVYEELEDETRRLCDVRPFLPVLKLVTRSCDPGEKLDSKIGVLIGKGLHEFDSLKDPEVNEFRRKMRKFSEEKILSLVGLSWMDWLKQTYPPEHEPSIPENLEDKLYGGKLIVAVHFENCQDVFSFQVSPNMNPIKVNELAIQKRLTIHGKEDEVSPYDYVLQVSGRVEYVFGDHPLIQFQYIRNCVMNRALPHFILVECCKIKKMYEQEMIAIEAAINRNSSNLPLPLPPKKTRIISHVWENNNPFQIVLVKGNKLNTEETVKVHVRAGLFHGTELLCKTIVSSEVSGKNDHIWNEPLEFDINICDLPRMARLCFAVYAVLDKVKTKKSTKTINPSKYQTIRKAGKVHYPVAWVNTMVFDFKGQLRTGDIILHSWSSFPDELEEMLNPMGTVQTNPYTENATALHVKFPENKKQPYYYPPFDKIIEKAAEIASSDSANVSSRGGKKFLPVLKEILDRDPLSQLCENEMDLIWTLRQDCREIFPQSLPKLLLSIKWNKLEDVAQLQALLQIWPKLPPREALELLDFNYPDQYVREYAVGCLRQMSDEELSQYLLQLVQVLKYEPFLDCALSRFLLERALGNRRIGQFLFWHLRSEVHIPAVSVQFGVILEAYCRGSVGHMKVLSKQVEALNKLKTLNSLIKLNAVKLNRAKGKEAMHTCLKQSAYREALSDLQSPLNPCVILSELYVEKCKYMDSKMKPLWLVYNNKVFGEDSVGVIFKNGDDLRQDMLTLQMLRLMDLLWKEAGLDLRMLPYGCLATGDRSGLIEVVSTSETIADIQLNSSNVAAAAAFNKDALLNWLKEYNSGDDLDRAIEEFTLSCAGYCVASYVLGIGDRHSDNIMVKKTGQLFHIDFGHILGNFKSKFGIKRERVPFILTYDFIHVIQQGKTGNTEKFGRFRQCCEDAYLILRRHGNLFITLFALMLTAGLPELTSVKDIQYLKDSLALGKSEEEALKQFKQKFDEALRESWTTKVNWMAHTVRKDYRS

Homo sapiens = organism: Homo sapiens; experiment: Selectivity for human PI3K gamma over human PI3K delta
Neutrophil = experiment: Inhibition of fMLP-stimulated superoxide production in TNF alpha-primed human neutrophils by spectrophotometry; type: functional, cell-based
In short: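 Human neutrophils were primed with TNFα and stimulated with fMLP, and cellular superoxide production was monitored. Inhibition values are quoted in nM.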

[5] = Clearance in rat microsomes assessed per mg of protein at 0.5 uM; type: ADME, Liver, Microsome; details: for microsomal CLint at 0.5 µM: liver microsomes
[6] = Clearance in human microsomes assessed per mg of protein at 0.5 uM; type: ADME, Microsome
Hepatocyte = experiment: Clearance in rat hepatocyte assessed per mg of protein at 2 uM; type: ADME, cell-based, Liver; details: hepatocytes
[7] = Cmax in Han-Wistar rat at 3 mg/kg, po; type: ADME, organism-based; parameters: dose 3 mg/kg, route oral; details: in vivo
In short: (§1)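 Male-or-unspecified Han–Wistar rats were given a single oral dose of 3 mg/kg. Plasma Cmax is reported in ng/mL and AUC in ng h/mL.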

[8] = AUC in Han-Wistar rat at 3 mg/kg, po; type: ADME, organism-based; parameters: dose 3 mg/kg, route oral; details: plasma; in short: as §1
[9] = Oral bioavailability in Han-Wistar rat at 3 mg/kg; type: ADME, organism-based; details: in vivo
[10] = target: T2, Testis-specific serine/threonine-protein kinase 1 (Homo sapiens) (UniProt Q9BXA7); experiment: Inhibition of TSSK1 at 10 uM
T2 sequence (whole entry): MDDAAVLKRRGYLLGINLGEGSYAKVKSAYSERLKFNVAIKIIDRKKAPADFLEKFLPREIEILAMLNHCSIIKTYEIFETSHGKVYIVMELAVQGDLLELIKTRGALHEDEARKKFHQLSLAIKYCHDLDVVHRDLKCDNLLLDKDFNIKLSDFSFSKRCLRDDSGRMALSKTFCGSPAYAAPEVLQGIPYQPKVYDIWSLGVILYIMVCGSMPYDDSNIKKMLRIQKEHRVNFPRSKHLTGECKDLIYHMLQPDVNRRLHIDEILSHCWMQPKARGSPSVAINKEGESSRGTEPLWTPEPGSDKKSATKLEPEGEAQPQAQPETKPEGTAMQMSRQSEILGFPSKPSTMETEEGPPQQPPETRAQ

[11] = target: Serine/threonine-protein kinase pim-1 (Homo sapiens) (UniProt P11309); experiment: Inhibition of PIM1 at 10 uM
Sequence of Serine/threonine-protein kinase pim-1 (Homo sapiens) (P11309 whole entry, looked up): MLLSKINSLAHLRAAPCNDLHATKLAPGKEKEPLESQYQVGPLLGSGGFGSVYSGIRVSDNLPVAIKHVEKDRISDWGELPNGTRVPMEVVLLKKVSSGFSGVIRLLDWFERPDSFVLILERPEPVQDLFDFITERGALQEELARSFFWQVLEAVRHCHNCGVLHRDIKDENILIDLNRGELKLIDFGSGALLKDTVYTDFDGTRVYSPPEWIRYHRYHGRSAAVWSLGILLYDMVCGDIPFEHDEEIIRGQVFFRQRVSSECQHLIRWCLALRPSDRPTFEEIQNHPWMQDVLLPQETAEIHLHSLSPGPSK

[12] = Inhibition of CaMK2 at 10 uM
[13] = Inhibition of CK1 at 10 uM
[14] = target: T3, Serine/threonine-protein kinase mTOR (Homo sapiens, UniProt P42345); experiment: Inhibition of mTOR at 10 uM
Rattus norvegicus = experiment: Inhibition of anti-CD3-induced IL2 release in po dosed Lewis rat blood; type: functional
In short: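 Acute T-cell activation was induced by anti-CD3 antibody in male Lewis rats. Compound was given orally, and IL2 released into blood was measured. Percent inhibition of IL-2 was plotted against log dose (mg/kg) to derive ED50. Values are mean ± SEM, n = 8.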

[15] = target: T3, Serine/threonine-protein kinase mTOR; experiment: Inhibition of mTOR
[16] = target: Mitogen-activated protein kinase 14 (Homo sapiens) (UniProt Q16539); experiment: Inhibition of SAPK2a at 10 uM
Sequence of Mitogen-activated protein kinase 14 (Homo sapiens) (Q16539 whole entry): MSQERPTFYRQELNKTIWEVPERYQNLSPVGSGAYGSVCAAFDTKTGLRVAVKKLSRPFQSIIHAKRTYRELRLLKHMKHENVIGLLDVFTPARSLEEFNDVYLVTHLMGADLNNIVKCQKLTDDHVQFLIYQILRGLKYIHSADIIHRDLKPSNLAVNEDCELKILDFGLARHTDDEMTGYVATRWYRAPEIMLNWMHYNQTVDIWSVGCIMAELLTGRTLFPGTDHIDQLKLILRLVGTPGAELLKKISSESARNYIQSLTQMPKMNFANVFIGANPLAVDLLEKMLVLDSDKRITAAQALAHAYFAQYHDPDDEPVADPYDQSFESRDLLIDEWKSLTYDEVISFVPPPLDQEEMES

[17] = Clearance in Han-Wistar rat at 1 mg/kg, iv; type: ADME, organism-based; parameters: dose 1 mg/kg, route intravenous; details: in vivo
In short: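 Han–Wistar rats were dosed intravenously at 1 mg/kg. Clearance is reported in mL/min/kg.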

| IC50 [1] [nM] | IC50 [2] [nM] | IC50 [3] [nM] | IC50 [4] [nM] | SMILES | other results |
| --- | --- | --- | --- | --- | --- |
| 94 | 159 | 825 | 1050 | CC1(C)CC(=O)c2sc(N3CCOc4ccc(-c5ccncc5)cc43)nc2C1 | – |
| 783 | 357 | – | 1240 | CC1(C)Cc2nc(N3CCOc4cc(F)ccc43)sc2C(=O)N1 | – |
| 614 | 829 | 676 | 511 | CC1(C)CC(=O)c2sc(N3CCOc4ccccc43)nc2C1 | fold change (FC) (Homo sapiens): 2; IC50 (Neutrophil): 759 nM; microsomal CLint at 0.5 µM [5]: 220 µL/min/mg; microsomal CLint at 0.5 µM [6]: 47 µL/min/mg; CL (Hepatocyte): 162 µL/min/mg |
| – | – | – | – | Cc1ccc(-c2ccc3c(c2)N(c2nc4c(s2)C(=O)NC(C)(C)C4)CCO3)nn1 | Cmax [7]: 185 ng/mL; AUC [8]: 2470 ng·h/mL; bioavailability [9]: 66% |
| 15300 | – | – | – | Cc1cccc2c1OCCN2c1nc2c(s1)C(=O)NC(C)(C)C2 | – |
| 155 | 210 | – | 834 | CC1(C)Cc2nc(N3CCOc4ccc(C5CC5)cc43)sc2C(=O)N1 | – |
| 7570 | > 20000 | > 20000 | 10300 | CN(C)Cc1ccc2c(c1)N(c1nc3c(s1)C(=O)NC(C)(C)C3)CCO2 | – |
| 21 | 28 | 116 | 452 | Cc1ccc(-c2ccc3c(c2)N(c2nc4c(s2)C(=O)NC(C)(C)C4)CCO3)cn1 | inhibition [10]: > 80%; inhibition [11]: > 80%; inhibition [12]: > 80%; inhibition [13]: > 80%; Activity [14]: inactive; IC50 (Neutrophil): 57 nM; microsomal CLint at 0.5 µM [5]: 17 µL/min/mg; microsomal CLint at 0.5 µM [6]: 25 µL/min/mg; CL (Hepatocyte): 7 µL/min/mg; Cmax [7]: 649 ng/mL; AUC [8]: 2880 ng·h/mL; ED50 (Rattus norvegicus): 15 mg/kg; IC50 [15]: > 15000 nM |
| 74 | 258 | 677 | 2000 | CC1(C)CC(=O)c2sc(N3CCOc4ccc(-c5ccccn5)cc43)nc2C1 | – |
| 605 | 531 | – | 1620 | Cc1ccc2c(c1)OCCN2c1nc2c(s1)C(=O)NC(C)(C)C2 | – |
| 153 | 321 | 1110 | 1620 | CC1(C)Cc2nc(N3CCOc4ccc(Br)cc43)sc2C(=O)N1 | – |
| – | – | – | – | Cn1cc(-c2ccc3c(c2)N(c2nc4c(s2)C(=O)NC(C)(C)C4)CCO3)cn1 | inhibition [11]: > 50%; inhibition [16]: > 50%; clearance (Hepatocyte): 0 µL/min/mg; Cmax [7]: 1220 ng/mL; AUC [8]: 6160 ng·h/mL; clearance [17]: 7 mL/min/kg; bioavailability [9]: 97%; ED50 (Rattus norvegicus): 25 mg/kg |
| 20 | 113 | 172 | 376 | CC1(C)CC(=O)c2sc(N3CCOc4ccc(-c5cccnc5)cc43)nc2C1 | – |
| 90 | 145 | 917 | 1470 | CC1(C)Cc2nc(N3CCOc4ccc(-c5ccn[nH]5)cc43)sc2C(=O)N1 | – |
| 1050 | > 20000 | > 20000 | – | CC1(C)CC(=O)c2sc(N3CCOc4cc(-c5ccccc5)ccc43)nc2C1 | – |
| 17 | 77 | 188 | 298 | CC1(C)CC(=O)c2sc(N3CCOc4ccc(-c5cn[nH]c5)cc43)nc2C1 | – |
| 1630 | 959 | – | 1230 | CC1(C)Cc2nc(N3CCOc4ccccc43)sc2C(=O)N1 | fold change (FC) (Homo sapiens): 2 |

| IC50 [1] [nM] | IC50 [2] [nM] | IC50 [3] [nM] | IC50 [4] [nM] | SMILES | other results |
| --- | --- | --- | --- | --- | --- |
| 26 | 73 | 164 | 308 | Cc1ccc(-c2ccc3c(c2)N(c2nc4c(s2)C(=O)CC(C)(C)C4)CCO3)cn1 | microsomal CLint at 0.5 µM [5]: 25 µL/min/mg; microsomal CLint at 0.5 µM [6]: 48 µL/min/mg |
| 49 | 52 | 294 | 336 | Cn1cc(-c2ccc3c(c2)N(c2nc4c(s2)C(=O)CC(C)(C)C4)CCO3)cn1 | IC50 (Neutrophil): 44 nM; microsomal CLint at 0.5 µM [5]: 39 µL/min/mg; microsomal CLint at 0.5 µM [6]: 36 µL/min/mg; CL (Hepatocyte): 8 µL/min/mg |
| 357 | 617 | 1810 | 964 | Cc1ccc2c(c1)N(c1nc3c(s1)C(=O)NC(C)(C)C3)CCO2 | – |
| 722 | 5280 | 2370 | 450 | CC1(C)Cc2nc(N3CCOCC3)sc2C(=O)N1 | IC50 (Neutrophil): 2960 nM; microsomal CLint at 0.5 µM [6]: 1 µL/min/mg; CL (Hepatocyte): 1 µL/min/mg |
| 249 | 829 | 1970 | 1920 | CC1(C)CC(=O)c2sc(N3CCOc4ccc(Br)cc43)nc2C1 | – |
| > 20000 | – | – | – | CC1(C)Cc2nc(N3CCOc4cnccc43)sc2C(=O)N1 | – |
| 5730 | 6650 | 11300 | 5310 | CC1(C)CC(=O)c2sc(N3CCOc4ncccc43)nc2C1 | – |
| 366 | 318 | – | 1450 | CC(=O)c1ccc2c(c1)N(c1nc3c(s1)C(=O)NC(C)(C)C3)CCO2 | – |
| 123 | 189 | 791 | 623 | CC1(C)Cc2nc(N3CCOc4ccc(-c5ncccn5)cc43)sc2C(=O)N1 | – |
| – | – | – | – | CC1(C)CC(=O)c2sc(N3CCOCC3)nc2C1 | microsomal CLint at 0.5 µM [5]: 6 µL/min/mg; CL (Hepatocyte): 7 µL/min/mg |
| 285 | 819 | 2900 | 3520 | Cn1ccnc1-c1ccc2c(c1)N(c1nc3c(s1)C(=O)NC(C)(C)C3)CCO2 | – |
| 11200 | 16800 | – | 11700 | CC1(C)Cc2nc(N3CCOc4c(F)cccc43)sc2C(=O)N1 | – |
| 230 | 440 | 1130 | 1590 | COc1ccc2c(c1)OCCN2c1nc2c(s1)C(=O)NC(C)(C)C2 | – |
| 549 | 3130 | 2850 | 5340 | CC1(C)CC(=O)c2sc(N3CCOc4cc(Br)ccc43)nc2C1 | – |
| 81 | 163 | 736 | 727 | CC1(C)Cc2nc(N3CCOc4ccc(-c5cnc[nH]5)cc43)sc2C(=O)N1 | – |
| 51 | 107 | 636 | 325 | Cc1nc(-c2ccc3c(c2)N(c2nc4c(s2)C(=O)NC(C)(C)C4)CCO3)c[nH]1 | – |

| SMILES | IC50 [1] [nM] | IC50 [2] [nM] | IC50 [3] [nM] | IC50 [4] [nM] | other results |
| --- | --- | --- | --- | --- | --- |
| CC1(C)Cc2nc(N3CCOc4ccc(-c5ccccc5)cc43)sc2C(=O)N1 | 50 | 80 | – | 3660 | IC50 (Neutrophil): 573 nM; microsomal CLint at 0.5 µM [5]: 39 µL/min/mg; microsomal CLint at 0.5 µM [6]: 21 µL/min/mg |
| CC1(C)CC(=O)c2sc(N3CCOc4ccc(-c5ccccc5)cc43)nc2C1 | 80 | 854 | 2670 | 7990 | IC50 (Neutrophil): 267 nM; clearance ([5]; microsomes, 0.5 µM): 15 µL/min/mg; clearance ([6]; 0.5 µM): 18 µL/min/mg |
